Laboratory results: ChEMBL document CHEMBL2040727, “Substituted thiazoles VI. Synthesis and antitumor activity of new 2-acetamido- and 2 or 3-propanamido-thiazole analogs” (2012)

Tests used:
Assay type in all cases: functional
HCC 2998 = experiment: Growth inhibition of human HCC2998 cells at 10 uM after 48 hrs by coulter counter analysis; details: HCC 2998, 48 h, read-out: GI
Method in brief: (§1)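 Single-dose NCI 60-line panel screen of test compounds. Cells grown in RPMI 1640 with 10% FBS. Compounds dissolved in DMSO, then diluted in phosphate buffer saline (final DMSO below 1%). Wells run in duplicate at 6 × 10⁴ cells/ml. Controls held PBS and DMSO at matching dilutions. Incubation 48 h at 37 °C under humidified 5% CO2. Cells diluted tenfold in saline and counted by Coulter counter. Percent growth inhibition taken from mean-graph of treated-cell growth.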

RPMI-8226 = experiment: Growth inhibition of human RPMI8226 cells at 10 uM after 48 hrs by coulter counter analysis; details: RPMI-8226, 48 h, read-out: GI; method in brief: as §1
786-0 = experiment: Growth inhibition of human 786-0 cells at 10 uM after 48 hrs by coulter counter analysis; details: 786-0, 48 h, read-out: GI; method in brief: as §1
RXF 393 = experiment: Growth inhibition of human RXF393 cells at 10 uM after 48 hrs by coulter counter analysis; details: RXF 393, 48 h, read-out: GI; method in brief: as §1
OVCAR-3 = experiment: Growth inhibition of human OVCAR3 cells at 10 uM after 48 hrs by coulter counter analysis; details: OVCAR-3, 48 h, read-out: GI; method in brief: as §1
LOX IMVI = experiment: Growth inhibition of human LOXIMVI cells at 10 uM after 48 hrs by coulter counter analysis; details: read-out: GI; method in brief: as §1
HT-29 = experiment: Growth inhibition of human HT-29 cells at 10 uM after 48 hrs by coulter counter analysis; details: HT-29, 48 h, read-out: GI; method in brief: as §1
CAKI-1 = experiment: Growth inhibition of human Caki1 cells at 10 uM after 48 hrs by coulter counter analysis; details: CAKI-1, 48 h, read-out: GI; method in brief: as §1
NCI-H460 = experiment: Growth inhibition of human NCI-H460 cells at 10 uM after 48 hrs by coulter counter analysis; details: NCI-H460, 48 h, read-out: GI; method in brief: as §1
SN12C = experiment: Growth inhibition of human SN12C cells at 10 uM after 48 hrs by coulter counter analysis; details: read-out: GI; method in brief: as §1
MDA-MB-468 = experiment: Growth inhibition of human MDA-MB-468 cells at 10 uM after 48 hrs by coulter counter analysis; details: MDA-MB-468, 48 h, read-out: GI; method in brief: as §1
SNB-19 = experiment: Growth inhibition of human SNB19 cells at 10 uM after 48 hrs by coulter counter analysis; details: SNB-19, 48 h, read-out: GI; method in brief: as §1
CCRF-CEM = experiment: Growth inhibition of human CCRF-CEM cells at 10 uM after 48 hrs by coulter counter analysis; details: read-out: GI; method in brief: as §1
Malme-3M = experiment: Growth inhibition of human MALME-3M cells at 10 uM after 48 hrs by coulter counter analysis; details: read-out: GI; method in brief: as §1
DU-145 = experiment: Growth inhibition of human DU145 cells at 10 uM after 48 hrs by coulter counter analysis; details: DU-145, 48 h, read-out: GI; method in brief: as §1
COLO 205 = experiment: Growth inhibition of human COLO205 cells at 10 uM after 48 hrs by coulter counter analysis; details: COLO 205, 48 h, read-out: GI; method in brief: as §1
HL-60(TB) = experiment: Growth inhibition of human HL-60(TB) cells at 10 uM after 48 hrs by coulter counter analysis; details: HL-60, 48 h, read-out: GI
Method in brief: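 Cells grown in RPMI 1640 with 10% FBS. Compound was dissolved in DMSO and diluted in PBS (under 1% DMSO final), then added in duplicate wells to culture at 6 × 10⁴ cells/ml. PBS/DMSO vehicle controls were included. Incubated at 37 °C, humidified 5% CO₂, for 48 h. Cells were diluted 10-fold in saline and Coulter-counted. Single-dose NCI-60 screen, read as percent growth inhibition.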

U-251 = experiment: Growth inhibition of human U251 cells at 10 uM after 48 hrs by coulter counter analysis; details: U-251, 48 h, read-out: GI
Method in brief: (§2)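 Single-dose screen in the NCI 60 cell line panel. Cells grown in RPMI 1640 with 10% FBS. Compounds dissolved in DMSO and diluted in phosphate buffered saline, final DMSO under 1%. Duplicate wells seeded from culture at 6 × 10⁴ cells/ml. Incubated 48 h at 37 °C, humidified, 5% CO2. Cells diluted tenfold in saline and Coulter-counted. Percent growth inhibition computed against PBS/DMSO controls.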

HCT-15 = experiment: Growth inhibition of human HCT15 cells at 10 uM after 48 hrs by coulter counter analysis; details: HCT-15, 48 h, read-out: GI; method in brief: as §1
UO-31 = experiment: Growth inhibition of human UO31 cells at 10 uM after 48 hrs by coulter counter analysis; details: UO-31, 48 h, read-out: GI; method in brief: as §2
[1] = Growth inhibition of human NCI-ADR-RES cells at 10 uM after 48 hrs by coulter counter analysis; details: read-out: GI; method in brief: as §1
PC-3 = experiment: Growth inhibition of human PC3 cells at 10 uM after 48 hrs by coulter counter analysis; details: PC-3, 48 h, read-out: GI; method in brief: as §1
A498 = experiment: Growth inhibition of human A498 cells at 10 uM after 48 hrs by coulter counter analysis; details: A498, 48 h, read-out: GI; method in brief: as §1
BT-549 = experiment: Growth inhibition of human BT549 cells at 10 uM after 48 hrs by coulter counter analysis; details: BT-549, 48 h, read-out: GI; method in brief: as §1
K562 = experiment: Growth inhibition of human K562 cells at 10 uM after 48 hrs by coulter counter analysis; details: K562, 48 h, read-out: GI; method in brief: as §1
SF-539 = experiment: Growth inhibition of human SF539 cells at 10 uM after 48 hrs by coulter counter analysis; details: SF-539, 48 h, read-out: GI; method in brief: as §1
IGROV-1 = experiment: Growth inhibition of human IGROV1 cells at 10 uM after 48 hrs by coulter counter analysis; details: IGROV-1, 48 h, read-out: GI; method in brief: as §1
SF-268 = experiment: Growth inhibition of human SF268 cells at 10 uM after 48 hrs by coulter counter analysis; details: SF-268, 48 h, read-out: GI; method in brief: as §1
[2] = Growth inhibition of human Hs 578T cells at 10 uM after 48 hrs by coulter counter analysis; details: read-out: GI; method in brief: as §1
SK-MEL-28 = experiment: Growth inhibition of human SK-MEL-28 cells at 10 uM after 48 hrs by coulter counter analysis; details: SK-MEL-28, 48 h, read-out: GI; method in brief: as §1
HOP-92 = experiment: Growth inhibition of human HOP92 cells at 10 uM after 48 hrs by coulter counter analysis; details: HOP-92, 48 h, read-out: GI; method in brief: as §1
SW-620 = experiment: Growth inhibition of human SW620 cells at 10 uM after 48 hrs by coulter counter analysis; details: SW-620, 48 h, read-out: GI; method in brief: as §2
A549 = experiment: Growth inhibition of human A549/ATCC cells at 10 uM after 48 hrs by coulter counter analysis; details: A549, 48 h, read-out: GI; method in brief: as §1

Row | SMILES | inhibition of growth at 10 µM (HCC 2998) [%] | inhibition of growth at 10 µM (RPMI-8226) [%] | inhibition of growth at 10 µM (786-0) [%] | inhibition of growth at 10 µM (RXF 393) [%] | inhibition of growth at 10 µM (OVCAR-3) [%] | inhibition of growth at 10 µM (LOX IMVI) [%] | inhibition of growth at 10 µM (HT-29) [%] | inhibition of growth at 10 µM (CAKI-1) [%] | inhibition of growth at 10 µM (NCI-H460) [%] | inhibition of growth at 10 µM (SN12C) [%] | inhibition of growth at 10 µM (MDA-MB-468) [%] | inhibition of growth at 10 µM (SNB-19) [%] | inhibition of growth at 10 µM (CCRF-CEM) [%] | inhibition of growth at 10 µM (Malme-3M) [%] | inhibition of growth at 10 µM (DU-145) [%] | inhibition of growth at 10 µM (COLO 205) [%] | inhibition of growth at 10 µM (HL-60(TB)) [%] | inhibition of growth at 10 µM (U-251) [%] | inhibition of growth at 10 µM (HCT-15) [%] | inhibition of growth at 10 µM (UO-31) [%] | further results
1 | CN1CCN(CCC(=O)Nc2nc(-c3ccccc3)cs2)CC1 | < 10 | 11.7 | < 10 | 11.1 | < 10 | 11.1 | < 10 | 15.9 | < 10 | 17.2 | < 10 | < 10 | 14.4 | 12.7 | < 10 | < 10 | 11.6 | < 10 | < 10 | 54 | inhibition of growth at 10 µM [1]: 13%; inhibition of growth at 10 µM (PC-3): 10.9%; inhibition of growth at 10 µM (A498): < 10%; inhibition of growth at 10 µM (BT-549): 16.5%; inhibition of growth at 10 µM (K562): < 10%; inhibition of growth at 10 µM (SF-539): < 10%; inhibition of growth at 10 µM (IGROV-1): 10.6%; inhibition of growth at 10 µM (SF-268): < 10%; inhibition of growth at 10 µM [2]: 10.5%; inhibition of growth at 10 µM (SK-MEL-28): < 10%; inhibition of growth at 10 µM (HOP-92): 24.5%; inhibition of growth at 10 µM (SW-620): < 10%; inhibition of growth at 10 µM (A549): < 10%
2 | CCOC(=O)c1sc(NC(=O)CCN2CCN(c3ccccc3)CC2)nc1C | < 10 | < 10 | < 10 | < 10 | < 10 | < 10 | < 10 | < 10 | < 10 | < 10 | < 10 | < 10 | < 10 | 12 | < 10 | < 10 | < 10 | < 10 | < 10 | 19.7 | inhibition of growth at 10 µM [1]: < 10%; inhibition of growth at 10 µM (PC-3): < 10%; inhibition of growth at 10 µM (A498): 12.8%; inhibition of growth at 10 µM (BT-549): < 10%; inhibition of growth at 10 µM (K562): < 10%; inhibition of growth at 10 µM (SF-539): < 10%; inhibition of growth at 10 µM (IGROV-1): < 10%; inhibition of growth at 10 µM (SF-268): < 10%; inhibition of growth at 10 µM [2]: < 10%; inhibition of growth at 10 µM (SK-MEL-28): < 10%; inhibition of growth at 10 µM (HOP-92): 17.5%; inhibition of growth at 10 µM (SW-620): < 10%; inhibition of growth at 10 µM (A549): < 10%
